From ChEMBL document CHEMBL1177650, “Synthesis, structural elucidation and in vitro antiparasitic activity against Trypanosoma cruzi and Leishmania chagasi parasites of novel tetrahydro-1-benzazepine derivatives” (Bioorg Med Chem, 2010) come the findings set out here.

The nature of data set [1]: Cytotoxicity against african green monkey Vero cells after 72 hrs by MTT assay. In kind it is cell-based. Particulars: chlorocebus sabaeus. A digest of the protocol:
(§1)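 Vero or transformed THP-1 cells incubated with compound (0.3–300 μM) 72 h at 37 °C, 5% CO2; untreated controls. MTT read-out, formazan OD at 580 nm; % cytotoxicity = 100 × (OD control − OD treated)/OD control. CC50/CC90 by sigmoidal regression; triplicates, repeated twice. DMSO stocks 100× concentrated, diluted in medium.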
Background: Tetrazolium assays rely on reduction of a dye to a coloured formazan, in cell work by metabolically active cells.

Data set [2] concerns Trypanosoma cruzi. The data set can be described thus: Antitrypanosomal activity against Trypanosoma cruzi 320I01 epimastigotes after 72 hrs by haemocytometry. Particulars: 320I01, 72 h. In kind it is functional, organism-based. An outline of the steps:
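Late-phase T. cruzi epimastigotes cultured in LIT medium with hiFCS at 28 °C; threefold serial dilutions (0.3–100 μM) for 72 h at 28 °C, untreated controls. Parasites counted in a haemocytometer; IC50/IC90 by sigmoidal regression; each concentration in triplicate, two experiments.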

A short description of data set [3]: Selectivity index, CC50 for african green monkey Vero cells to IC50 for Trypanosoma cruzi 320I01 epimastigote. In kind it is functional. An outline of the steps:
(§2)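 Selectivity index computed as CC50 in Vero cells divided by IC50 against the T. cruzi stage named in the line.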

Data set [4] concerns Trypanosoma cruzi. The data set is described as follows: Antitrypanosomal activity against Trypanosoma cruzi 320I01 amastigotes infected in african green monkey Vero cells after 5 days by Giemsa staining. Particulars: 320I01, Vero, 120 h. In kind it is functional, organism-based. An outline of the steps: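 Vero cells (RPMI, 5% hiSBF, 37 °C, 5% CO2) infected 24 h with tissue-derived T. cruzi trypomastigotes at parasite:cell 10:1. Compound dilutions (top 100 μM) applied 5 days at 37 °C, 5% CO2, medium changed once at day 3. Infected cells scored per 300 cells on methanol-fixed Giemsa preparations; IC50/IC90 by sigmoidal regression; triplicates, two experiments.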

The nature of data set [5]: Selectivity index, CC50 for african green monkey Vero cells to IC50 for Trypanosoma cruzi 320I01 amastigotes. In kind it is functional. A digest of the protocol:
as §2

Data set [6] has as its system Leishmania chagasi. The data set can be described thus: Antileishmanial activity against Leishmania chagasi MHOM/BR/74/PP75 promastigotes after 72 hrs by haemocytometry. Particulars: MHOM/BR/74/PP75, 72 h. In kind it is functional, organism-based. An outline of the steps:
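Late-phase L. chagasi promastigotes, grown at 28 °C in RPMI 1640 with hemin, HEPES and 10% hiSBF, exposed to threefold serial dilutions (0.3–100 μM) for 72 h at 28 °C; untreated controls. Growth inhibition from haemocytometer counts; IC50/IC90 by sigmoidal regression; triplicates, repeated twice.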

Data set [7] in a line: Cytotoxicity against human THP1 cells after 72 hrs by MTT assay. In kind it is cell-based. As to conditions: THP-1 cells. A digest of the protocol:
as §1

Data set [8] can be described thus: Selectivity index, CC50 for human THP1 cells to IC50 for Leishmania chagasi MHOM/BR/74/PP75 promastigotes. In kind it is functional, THP-1. A digest of the protocol: (§3)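 Selectivity index computed as CC50 in THP-1 cells divided by IC50 against the L. chagasi stage named in the line.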
Data set [9] concerns Leishmania chagasi. The data set can be described thus: Antileishmanial activity against Leishmania chagasi MHOM/BR/74/PP75 amastigotes infected in human THP1 cells after 5 days by Giemsa staining. In kind it is functional, organism-based. Particulars: MHOM/BR/74/PP75, THP-1, 120 h. An outline of the steps: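 THP-1 cells (RPMI, 5% hiSBF, 37 °C, 5% CO2) transformed, then infected 24 h with late-phase L. chagasi promastigotes at parasite:cell 10:1. Treated with compound dilutions (top 100 μM) 5 days at 37 °C, 5% CO2, medium changed once after 3 days. Infected cells counted per 300 cells on methanol-fixed Giemsa slides; IC50/IC90 by sigmoidal regression; triplicates, repeated twice.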

The nature of data set [10]: Selectivity index, CC50 for human THP1 cells to IC50 for Leishmania chagasi MHOM/BR/74/PP75 amastigotes. In kind it is functional, THP-1. A digest of the protocol:
as §3

pIC50: −log10 of the molar value. A value given as a limit tells only on which side of the number the result lay.

For orientation: CC50 means the concentration giving 50% cytotoxicity. The term pIC50 denotes the IC50 on a negative log10 scale, so that one unit is a factor of ten. One may read the IC90 as the concentration at which the effect reaches the 90% level. On to `O[C@@H]1Cc2cc(Br)ccc2N[C@H](c2ccccc2)C1` (relative stereo), for which the values for the CC50 at 72 h in data set [1] and in data set [7] were 42.1 µM and 185 µM, respectively. The CC90 at 72 h in [1] and in data set [7] was over 300 µM each time. Besides, the pIC50 with Trypanosoma cruzi [2] is 4.80; with Trypanosoma cruzi [4], 4.01; in the data set with Leishmania chagasi [6] it was 4.35; with Leishmania chagasi [9] it was 4.01. Besides, the IC90 was 57.4 µM in the data set on Trypanosoma cruzi [2], 99.4 µM with Trypanosoma cruzi [4], over 100 µM with Leishmania chagasi [6] and over 100 µM with Leishmania chagasi [9]. Moreover, the “Selectivity Index” value in data set [3] is 2.68; in data set [5], 0.43; in data set [8] it was 4.1; in [10], over 1.

As to `Cc1ccc2c(c1)C[C@H]1C[C@@H](c3ccccc3Cl)N2O1` (relative stereo), the CC50 at 72 h in data set [1] is 50.2 µM; in data set [7], 66.8 µM. Also, the values for the CC90 at 72 h in data set [1] and in data set [7] were over 300 µM and 109 µM, respectively. In addition, the pIC50 in the data set with Trypanosoma cruzi [2] is 4.85; with Trypanosoma cruzi [4], 4.28; with Leishmania chagasi [6], 4.38; in the data set with Leishmania chagasi [9], under 4.00. For the same compound, the IC90 was 30.4 µM with Trypanosoma cruzi [2], over 100 µM in the data set with Trypanosoma cruzi [4], 49.5 µM in the data set on Leishmania chagasi [6] and over 100 µM in the data set with Leishmania chagasi [9]. For the same compound, the “Selectivity Index” value was 3.51 in data set [3], 0.96 in [5], 1.6 in data set [8] and over 0.66 in data set [10].

In the case of `Clc1ccc2c(c1)C[C@H]1C[C@@H](c3ccccc3Cl)N2O1` (relative stereo), the values for the CC50 at 72 h in data set [1] and in [7] were 109 µM and over 300 µM, respectively. In addition, the CC90 at 72 h in [1] and in data set [7] was over 300 µM throughout. Moreover, the pIC50 with Trypanosoma cruzi [2] is 4.75; in the data set with Trypanosoma cruzi [4] it was under 4.00; with Leishmania chagasi [6], 4.29; in the data set on Leishmania chagasi [9], under 4.00. In addition, the IC90 in the data set with Trypanosoma cruzi [2] was 43.9 µM; with Trypanosoma cruzi [4], over 100 µM; in the data set on Leishmania chagasi [6] it was over 100 µM; in the data set with Leishmania chagasi [9], over 100 µM. Also, the “Selectivity Index” value in data set [3] is recorded as 6.17; in data set [5], over 1; in data set [8], over 5; in [10], over 3.

Take `Fc1ccccc1[C@@H]1C[C@@H]2Cc3cc(Cl)ccc3N1O2` (relative stereo): the CC50 at 72 h in data set [1] was 123 µM; in data set [7], over 300 µM. Besides, the CC90 at 72 h in data set [1] and in data set [7] was over 300 µM throughout. Further, the pIC50 is 4.72 with Trypanosoma cruzi [2], under 4.00 in the data set on Trypanosoma cruzi [4], 4.62 in the data set with Leishmania chagasi [6] and under 4.00 with Leishmania chagasi [9]. Also, the IC90 was 38.1 µM in the data set on Trypanosoma cruzi [2], over 100 µM in the data set on Trypanosoma cruzi [4], 67.3 µM in the data set with Leishmania chagasi [6] and over 100 µM in the data set on Leishmania chagasi [9]. Moreover, the “Selectivity Index” value is given as 6.51 in data set [3], over 1 in data set [5], over 12 in data set [8] and over 3 in data set [10].

For the compound `Clc1cccc(Cl)c1[C@@H]1C[C@@H]2Cc3ccccc3N1O2` (relative stereo), the CC50 at 72 h in data set [1] and in data set [7] was over 300 µM throughout. For the same compound, the CC90 at 72 h in data set [1] and in [7] was over 300 µM in each case. Moreover, the pIC50 with Trypanosoma cruzi [2], in the data set on Trypanosoma cruzi [4], in the data set on Leishmania chagasi [6] and with Leishmania chagasi [9] was under 4.00 each time. For the same compound, the 90% effect concentration (IC90) with Trypanosoma cruzi [2], in the data set with Trypanosoma cruzi [4], with Leishmania chagasi [6] and with Leishmania chagasi [9] was over 100 µM throughout. In addition, the “Selectivity Index” value in data set [3], in [5], in [8] and in data set [10] was over 3 throughout.

Turning to `Fc1cccc(Cl)c1[C@@H]1C[C@@H]2Cc3ccccc3N1O2` (relative stereo), the CC50 at 72 h in data set [1] and in data set [7] was over 300 µM each time. Moreover, the CC90 at 72 h in data set [1] and in data set [7] was over 300 µM in each case. Further, the pIC50 is 4.75 in the data set with Trypanosoma cruzi [2], under 4.00 with Trypanosoma cruzi [4], under 4.00 in the data set with Leishmania chagasi [6] and under 4.00 with Leishmania chagasi [9]. Also, the IC90 with Trypanosoma cruzi [2], with Trypanosoma cruzi [4], with Leishmania chagasi [6] and in the data set with Leishmania chagasi [9] was over 100 µM throughout. Also, the “Selectivity Index” value is recorded as over 17 in data set [3], over 3 in [5], over 3 in [8] and over 3 in [10].

On to `O[C@@H]1Cc2cc(Cl)ccc2N[C@H](c2ccccc2)C1` (relative stereo), for which the CC50 at 72 h in data set [1] was determined as 191 µM; in [7] it was 188 µM. The CC90 at 72 h in data set [1] and in data set [7] was over 300 µM in each case. Further, the pIC50 with Trypanosoma cruzi [2] was 4.30; with Trypanosoma cruzi [4], under 4.00; in the data set with Leishmania chagasi [6], 4.66; in the data set with Leishmania chagasi [9], under 4.00. The IC90 with Trypanosoma cruzi [2] is over 100 µM; in the data set with Trypanosoma cruzi [4], over 100 µM; in the data set with Leishmania chagasi [6], 90.6 µM; with Leishmania chagasi [9], over 100 µM. Moreover, the “Selectivity Index” value in data set [3] is 3.85; in data set [5], over 2; in data set [8], 8.5; in [10], over 1.

For the compound `Clc1ccc2c(c1)C[C@H]1C[C@@H](c3c(Cl)cccc3Cl)N2O1` (relative stereo), the CC50 at 72 h in [1] was 57 µM; in data set [7] it was over 295 µM. Also, the CC90 at 72 h in data set [1] and in [7] was over 295 µM throughout. Moreover, the pIC50 with Trypanosoma cruzi [2] was under 4.00; in the data set on Trypanosoma cruzi [4] it was under 4.01; in the data set on Leishmania chagasi [6] it was 4.15; in the data set on Leishmania chagasi [9], under 4.01. Further, the IC90 is over 100 µM with Trypanosoma cruzi [2], over 98.2 µM in the data set on Trypanosoma cruzi [4], over 100 µM with Leishmania chagasi [6] and over 98.2 µM in the data set on Leishmania chagasi [9]. Also, the “Selectivity Index” value in data set [3] was over 0.56; in data set [5], over 0.58; in data set [8], 4.15; in data set [10], over 3.

For `Fc1cccc(Cl)c1[C@@H]1C[C@@H]2Cc3cc(Cl)ccc3N1O2` (relative stereo), the CC50 at 72 h in data set [1] and in [7] was over 300 µM throughout. Further, the CC90 at 72 h in [1] and in [7] was over 300 µM each time. Moreover, the pIC50 in the data set with Trypanosoma cruzi [2] was 4.32; in the data set on Trypanosoma cruzi [4] it was under 4.00; in the data set with Leishmania chagasi [6], under 4.00; in the data set on Leishmania chagasi [9] it was under 4.00. Besides, the IC90 with Trypanosoma cruzi [2], in the data set with Trypanosoma cruzi [4], in the data set on Leishmania chagasi [6] and in the data set with Leishmania chagasi [9] was over 100 µM throughout. Moreover, the “Selectivity Index” value is reported as over 6 in data set [3], over 3 in data set [5], over 3 in [8] and over 3 in data set [10].

With `O[C@@H]1Cc2ccccc2N[C@H](c2ccccc2)C1` (relative stereo), the CC50 at 72 h in data set [1] and in data set [7] was over 300 µM in each case. For the same compound, the CC90 at 72 h in data set [1] and in data set [7] was over 300 µM each time. Besides, the pIC50 was 4.50 in the data set on Trypanosoma cruzi [2], under 4.00 with Trypanosoma cruzi [4], under 4.00 in the data set on Leishmania chagasi [6] and under 4.00 in the data set on Leishmania chagasi [9]. In addition, the 90% effect concentration (IC90) in the data set on Trypanosoma cruzi [2], in the data set with Trypanosoma cruzi [4], in the data set with Leishmania chagasi [6] and in the data set on Leishmania chagasi [9] was over 100 µM in each case. Further, the “Selectivity Index” value was over 9 in [3], over 3 in data set [5], over 3 in data set [8] and over 3 in data set [10].

In the case of `O[C@@H]1Cc2cc(OC(F)(F)F)ccc2N[C@H](c2ccccc2)C1` (relative stereo), the results for the CC50 at 72 h in [1] and in [7] were 124 µM and 104 µM, respectively. The CC90 at 72 h was 263 µM in data set [1] and over 300 µM in [7]. Further, the pIC50 in the data set with Trypanosoma cruzi [2] is 4.58; in the data set on Trypanosoma cruzi [4], under 4.00; in the data set with Leishmania chagasi [6] it was 4.45; with Leishmania chagasi [9], under 4.00. In addition, the IC90 is 60.4 µM with Trypanosoma cruzi [2], over 100 µM in the data set on Trypanosoma cruzi [4], 43.2 µM in the data set on Leishmania chagasi [6] and over 100 µM with Leishmania chagasi [9]. Moreover, the “Selectivity Index” value in [3] was 4.64; in data set [5] it was over 1; in [8] it was 2.92; in data set [10], over 1.
